Key:
[1] = system: phosphorylated levels of GST-Cables1 (endogenous Akt); format: cell-based; settings: for block of IGF-1-induced enhancement of GST-Cables1 phosphorylation: 10 μM inhibitor 1 h, then 100 ng/ml IGF 15 min, serum-starved cells
[2] = system: phosphorylation of Cables1 at T44 and T150; test: A549 xenograft tumors: Cables1 phosphorylation; format: in vivo, lung cancer A549 xenograft mouse model; settings: Figure S1
[3] = system: Akt phosphorylation at T473 (Akt pT473); test: A549 xenograft tumors: Akt phosphorylation; format: in vivo, lung cancer A549 xenograft mouse model; settings: compared with vehicle, Figure S1
14-3-3ν = 14-3-3ν (UniProt Q04917); test: TR-FRET titration; settings: reference: unphosphorylated T44 peptide; sites T44
[4] = system: Cables1 binding to 14-3-3 (GST-Cables1 / His-14-3-3γ); settings: COS7 lysates expressing GST-Cables1 and His-14-3-3γ, 0.5 h, room temperature
Procedure, shortened: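 COS7 cells co-expressing His-14-3-3γ and GST-Cables1 were lysed. Lysates were incubated 0.5 h at room temperature with calf intestinal phosphatase, with phosphatase inhibitors (5 mM Na4P2O7, 5 mM NaF, 5 mM Na3VO4), or untreated. His-14-3-3γ complexes were captured on nickel-charged resin (2 h, 4°C), washed, and eluted by boiling in SDS sample buffer. GST-Cables1 was detected by Western blot.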

Sequence of UniProt Q04917 (Q04917 whole entry, looked up): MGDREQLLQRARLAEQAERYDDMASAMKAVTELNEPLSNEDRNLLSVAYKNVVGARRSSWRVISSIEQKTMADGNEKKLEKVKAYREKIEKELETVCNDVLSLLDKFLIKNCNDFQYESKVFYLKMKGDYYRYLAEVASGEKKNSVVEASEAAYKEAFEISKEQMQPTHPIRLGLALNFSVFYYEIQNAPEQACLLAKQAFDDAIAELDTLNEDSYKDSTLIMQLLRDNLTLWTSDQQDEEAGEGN

IGF-1: IGF-1, Sigma-Aldrich was tested, and the “phosphorylated levels of GST-Cables1” value ([1]; 100 ng/ml IGF, 15 min, cells serum-starved 24 h, GST pull-down, Western blot) was “markedly enhanced”.

For `O.O=C(O)C(F)(F)F.O=c1[nH]c2ccccc2n1C1CCN(Cc2ccc(-c3nc4cc5[nH]cnc5cc4nc3-c3ccccc3)cc2)CC1` [AKT1/2 inhibitor], the “block of IGF-1-induced enhancement of GST-Cables1 phosphorylation” value [1] was “totally blocked”.

`CC(C)n1nc(-c2ccc3oc(N)nc3c2)c2c(N)ncnc21` [INK128] was tested, and the “phosphorylation of Cables1 at T44 in tumors” value ([2]; pT44, compared with vehicle) was “decreased”, the “phosphorylation of Cables1 at T150 in tumors” value ([2]; pT150, compared with vehicle) was “decreased” and the “Akt pT473 level in tumors” value [3] was “reduced”.

In the case of “Cables1 (from UniProt Q8TDN4-2) pT44 peptide”, the “binding against the reference” value (14-3-3ν) is reported as “stronger”.

`O=c1cc(N2CCOCC2)oc2c(-c3ccccc3)cccc12` [LY294002] was tested, and the “block of IGF-1-induced enhancement of GST-Cables1 phosphorylation” value [1] was “totally blocked”.

B1: CIP: calf intestinal phosphatase (protein, UniProt P19111 20-506, looked up)
Intestinal-type alkaline …: LVPVEEEDPAFWNRQAAQALDVAKKLQPIQTAAKNVILFLGDGMGVPTVTATRILKGQMNGKLGPETPLAMDQFPYVALSKTYNVDRQVPDSAGTATAYLCGVKGNYRTIGVSAAARYNQCKTTRGNEVTSVMNRAKKAGKSVGVVTTTRVQHASPAGAYAHTVNRNWYSDADLPADAQMNGCQDIAAQLVNNMDIDVILGGGRKYMFPVGTPDPEYPDDASVNGVRKRKQNLVQAWQAKHQGAQYVWNRTALLQAADDSSVTHLMGLFEPADMKYNVQQDHTKDPTLQEMTEVALRVVSRNPRGFYLFVEGGRIDHGHHDDKAYMALTEAGMFDNAIAKANELTSELDTLILVTADHSHVFSFGGYTLRGTSIFGLAPSKALDSKSYTSILYGNGPGYALGGGSRPDVNDSTSEDPSYQQQAAVPQASETHGGEDVAVFARGPQAHLVHGVEEETFVAHIMAFAGCVEPYTDCNLPAPTTATSIPD
For B1, the “Cables1 binding to 14-3-3 after CIP treatment” value [4] was “reduced”.

Reference: PMC4617824 (Cancer research, 2014)
